Reference: publication PMC7220363 (Drug Design, Development and Therapy, 2020)

Experiments:
mTOR enzyme = mTOR enzyme (Homo sapiens, UniProt P42345); test: mTOR enzyme assay; format: biochemical; details: for Selectivity: PI3Kα IC50 relative to mTOR IC50 (table column); for inhibitory activity against mTOR (in words): derivatives with a para-substituent group on R3
PI3Kα (p110α/p85α) = PI3Kα (p110α/p85α) (Homo sapiens, UniProt P42336); test: PI3Kα enzyme assay; format: biochemical
Outline: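 Purchased recombinant PI3K enzyme (α, β, δ as p110/p85α; γ as p120γ) was mixed with the PIP2:3PS lipid substrate, and the reaction was started with ATP from a 250 µM solution. Luminescence was read by ADP-Glo. Inhibition was normalised to DMSO and no-enzyme controls, with IC50 averaged over two runs.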

Chain of PI3Kα (p110α/p85α) (P42336 whole entry): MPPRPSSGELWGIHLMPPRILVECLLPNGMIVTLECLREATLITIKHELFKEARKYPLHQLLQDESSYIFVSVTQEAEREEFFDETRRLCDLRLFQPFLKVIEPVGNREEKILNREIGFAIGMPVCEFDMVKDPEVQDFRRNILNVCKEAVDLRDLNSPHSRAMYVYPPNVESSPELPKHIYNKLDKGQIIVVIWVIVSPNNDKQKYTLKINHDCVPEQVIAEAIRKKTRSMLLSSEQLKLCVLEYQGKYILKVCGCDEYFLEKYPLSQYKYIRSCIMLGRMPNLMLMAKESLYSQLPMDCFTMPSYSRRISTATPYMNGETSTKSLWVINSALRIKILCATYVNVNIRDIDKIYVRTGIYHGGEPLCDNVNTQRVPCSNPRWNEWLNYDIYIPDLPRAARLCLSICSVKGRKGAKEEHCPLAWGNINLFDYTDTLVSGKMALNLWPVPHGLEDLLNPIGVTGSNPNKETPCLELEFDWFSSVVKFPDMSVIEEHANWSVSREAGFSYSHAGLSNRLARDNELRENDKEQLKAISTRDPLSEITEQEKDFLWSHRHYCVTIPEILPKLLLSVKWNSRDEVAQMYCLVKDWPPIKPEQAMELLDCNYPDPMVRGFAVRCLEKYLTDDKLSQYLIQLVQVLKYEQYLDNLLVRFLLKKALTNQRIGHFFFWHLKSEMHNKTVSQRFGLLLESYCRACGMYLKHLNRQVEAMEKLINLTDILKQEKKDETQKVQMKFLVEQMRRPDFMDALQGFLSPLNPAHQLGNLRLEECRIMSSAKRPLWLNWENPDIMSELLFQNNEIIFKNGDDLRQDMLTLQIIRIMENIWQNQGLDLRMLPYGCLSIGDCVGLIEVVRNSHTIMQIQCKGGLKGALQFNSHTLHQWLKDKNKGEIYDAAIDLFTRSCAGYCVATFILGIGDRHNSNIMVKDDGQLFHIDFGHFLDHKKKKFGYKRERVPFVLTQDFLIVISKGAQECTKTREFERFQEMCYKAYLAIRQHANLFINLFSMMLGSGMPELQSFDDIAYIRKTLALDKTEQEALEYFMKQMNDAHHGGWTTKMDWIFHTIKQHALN
Chain of PI3Kα (p110α/p85α) (P27986 whole entry partner): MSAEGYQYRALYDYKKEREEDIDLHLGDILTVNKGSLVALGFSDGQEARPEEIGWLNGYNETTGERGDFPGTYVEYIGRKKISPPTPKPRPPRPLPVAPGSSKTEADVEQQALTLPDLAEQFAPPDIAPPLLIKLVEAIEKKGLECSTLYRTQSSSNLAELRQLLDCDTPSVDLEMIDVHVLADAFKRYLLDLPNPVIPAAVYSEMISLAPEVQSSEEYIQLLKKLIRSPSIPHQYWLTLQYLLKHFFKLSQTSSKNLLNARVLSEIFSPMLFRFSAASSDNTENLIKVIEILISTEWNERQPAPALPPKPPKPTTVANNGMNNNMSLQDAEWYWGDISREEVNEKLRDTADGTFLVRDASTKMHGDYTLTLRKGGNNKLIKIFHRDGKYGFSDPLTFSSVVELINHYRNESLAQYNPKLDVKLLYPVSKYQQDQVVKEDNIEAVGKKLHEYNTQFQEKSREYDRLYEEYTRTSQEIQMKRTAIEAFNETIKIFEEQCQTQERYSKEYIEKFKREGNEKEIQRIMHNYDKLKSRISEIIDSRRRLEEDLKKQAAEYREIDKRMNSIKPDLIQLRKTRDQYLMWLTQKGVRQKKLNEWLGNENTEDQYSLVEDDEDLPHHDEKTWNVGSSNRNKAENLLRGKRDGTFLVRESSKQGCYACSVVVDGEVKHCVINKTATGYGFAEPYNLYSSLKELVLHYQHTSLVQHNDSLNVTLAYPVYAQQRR

| Compound | IC50 (mTOR enzyme) [nM] | Selectivity (mTOR enzyme) | IC50 (PI3Kα (p110α/p85α)) [nM] | inhibitory activity against mTOR (in words) (mTOR enzyme) | inhibition at 10 µM (mTOR enzyme; read-out: mTOR enzyme inhibition rate) [%] |
| --- | --- | --- | --- | --- | --- |
| COc1cccc(C2C(C(=O)Nc3cccc(F)c3)=C(C)Nc3nc(SCCC4OCCO4)nn32)c1 (stereo not shown) [2g, 2-((2-(1,3-Dioxolan-2-yl)Ethyl)Thio)-N-(3-Fluorophenyl)-7-(3-Methoxyphenyl)-5-Methyl-4,7-Dihydro-[1,2,4]Triazolo[1,5-a]Pyrimidine-6-Carboxamide] | 313 | 3 | 844 | – | – |
| COc1cccc(C2C(C(=O)Nc3ccc(C(C)=O)cc3)=C(C)Nc3nc(SCCC4OCCO4)nn32)c1 (stereo not shown) [2j, 2-((2-(1,3-Dioxolan-2-yl)Ethyl)Thio)-N-(4-Acetylphenyl)-7-(3-Methoxyphenyl)-5-Methyl-4,7-Dihydro-[1,2,4]Triazolo[1,5-a]Pyrimidine-6-Carboxamide] | 184 | 5 | 952 | – | – |
| COC(=O)CCSc1nc2n(n1)C(c1cccc(OC)c1)C(C(=O)Nc1cccc(F)c1)=C(C)N2 (stereo not shown) [2b, Methyl 3-((6-((3-Fluorophenyl)Carbamoyl)-7-(3-Methoxyphenyl)-5-Methyl-4,7-Dihydro-[1,2,4]Triazolo[1,5-a]Pyrimidin-2-yl)Thio)Propanoate] | 124 | 4 | 437 | – | – |
| COC(=O)CCSc1nc2n(n1)C(c1cccc(OC)c1)C(C(=O)Nc1ccc(OC)cc1)=C(C)N2 (stereo not shown) [2c, Methyl 3-((7-(3-Methoxyphenyl)-6-((4-Methoxyphenyl)Carbamoyl)-5-Methyl-4,7-Dihydro-[1,2,4]Triazolo[1,5-a]Pyrimidin-2-yl)Thio)Propanoate] | 139 | 8 | 1050 | – | – |
| COCCCSc1nc2n(n1)C(c1cccc(OC)c1)C(C(=O)Nc1cccnc1)=C(C)N2 (stereo not shown) [1a, 7-(3-Methoxyphenyl)-2-((3-Methoxypropyl)Thio)-5-Methyl-N-(Pyridin-3-yl)-4,7-Dihydro-[1,2,4]Triazolo[1,5-a]Pyrimidine-6-Carboxamide] | 167 | 9 | 1580 | – | 91.8 |
| COc1cccc(C2C(C(=O)Nc3cccnc3)=C(C)Nc3nc(SCCC4OCCO4)nn32)c1 (stereo not shown) [1b, 2-((2-(1,3-Dioxolan-2-yl)Ethyl)Thio)-7-(3-Methoxyphenyl)-5-Methyl-N-(Pyridin-3-yl)-4,7-Dihydro-[1,2,4]Triazolo[1,5-a]Pyrimidine-6-Carboxamide] | 50 | 16 | 793 | – | – |
| COc1cccc(C2C(C(=O)Nc3cccc(C(C)=O)c3)=C(C)Nc3nc(SCCC4OCCO4)nn32)c1 (stereo not shown) [2i, 2-((2-(1,3-Dioxolan-2-yl)Ethyl)Thio)-N-(3-Acetylphenyl)-7-(3-Methoxyphenyl)-5-Methyl-4,7-Dihydro-[1,2,4]Triazolo[1,5-a]Pyrimidine-6-Carboxamide] | 92 | 29 | 2680 | – | – |
| COC(=O)CCSc1nc2n(n1)C(c1cccc(OC)c1)C(C(=O)Nc1cccc(C(C)=O)c1)=C(C)N2 (stereo not shown) [2d, Methyl 3-((6-((3-Acetylphenyl)Carbamoyl)-7-(3-Methoxyphenyl)-5-Methyl-4,7-Dihydro-[1,2,4]Triazolo[1,5-a]Pyrimidin-2-yl)Thio)Propanoate] | 23 | 10 | 228 | – | – |
| COC(=O)CCSc1nc2n(n1)C(c1cccc(OC)c1)C(C(=O)Nc1ccc(C(C)=O)cc1)=C(C)N2 (stereo not shown) [2e, Methyl 3-((6-((4-Acetylphenyl)Carbamoyl)-7-(3-Methoxyphenyl)-5-Methyl-4,7-Dihydro-[1,2,4]Triazolo[1,5-a]Pyrimidin-2-yl)Thio)Propanoate] | 72 | 4 | 254 | – | – |
| COc1ccc(NC(=O)C2=C(C)Nc3nc(SCCC4OCCO4)nn3C2c2cccc(OC)c2)cc1 (stereo not shown) [2h, 2-((2-(1,3-Dioxolan-2-yl)Ethyl)Thio)-7-(3-Methoxyphenyl)-N-(4-Methoxyphenyl)-5-Methyl-4,7-Dihydro-[1,2,4]Triazolo[1,5-a]Pyrimidine-6-Carboxamide] | 359 | 9 | 3200 | – | – |
| COc1cccc(C2C(C(=O)Nc3cncc(C)c3)=C(C)Nc3nc(SCCC4OCCO4)nn32)c1 (stereo not shown) [2f, 2-((2-(1,3-Dioxolan-2-yl)Ethyl)Thio)-7-(3-Methoxyphenyl)-5-Methyl-N-(5-Methylpyridin-3-yl)-4,7-Dihydro-[1,2,4]Triazolo[1,5-a]Pyrimidine-6-Carboxamide] | 28 | 7 | 193 | – | – |

Continued, values first:

| IC50 (mTOR enzyme) [nM] | Selectivity (mTOR enzyme) | IC50 (PI3Kα (p110α/p85α)) [nM] | inhibitory activity against mTOR (in words) (mTOR enzyme) | inhibition at 10 µM (mTOR enzyme; read-out: mTOR enzyme inhibition rate) [%] | Compound |
| --- | --- | --- | --- | --- | --- |
| 2210 | >5 | > 10000 | low inhibitory activity against mTOR | – | COC(=O)CCSc1nc2n(n1)C(c1ccc(O)cc1)C(C(=O)Nc1cncc(C)c1)=C(C)N2 (stereo not shown) [3b, Methyl 3-((7-(4-Hydroxyphenyl)-5-Methyl-6-((5-Methylpyridin-3-yl) Carbamoyl)-4,7-Dihydro-[1,2,4]Triazolo[1,5-a]Pyrimidin-2-yl)Thio)Propanoate] |
| 1770 | >6 | > 10000 | low inhibitory activity against mTOR | – | COC(=O)CCSc1nc2n(n1)C(c1ccc(F)cc1)C(C(=O)Nc1cncc(C)c1)=C(C)N2 (stereo not shown) [3g, Methyl 3-((7-(4-Fluorophenyl)-5-Methyl-6-((5-Methylpyridin-3-yl)carbamoyl)-4,7-Dihydro-[1,2,4] Triazolo[1,5-a]Pyrimidin-2-yl)Thio)Propanoate] |
| 326 | 2 | 738 | – | – | COC(=O)CCSc1nc2n(n1)C(c1cccc(F)c1)C(C(=O)Nc1cncc(C)c1)=C(C)N2 (stereo not shown) [3h, Methyl 3-((7-(3-Fluorophenyl)-5-Methyl-6-((5-Methylpyridin-3-yl)Carbamoyl)-4,7-Dihydro-[1,2,4] Triazolo[1,5-a]Pyrimidin-2-yl)Thio)Propanoate] |
| 246 | 3 | 703 | – | – | COC(=O)CCSc1nc2n(n1)C(c1ccccc1)C(C(=O)Nc1cncc(C)c1)=C(C)N2 (stereo not shown) [3c, Methyl 3-((5-Methyl-6-((5-Methylpyridin-3-yl)carbamoyl)-7-Phenyl-4,7- Dihydro-[1,2,4]Triazolo[1,5-a]Pyrimidin-2-yl)Thio)Propanoate] |
| 260 | 14 | 3560 | – | – | COC(=O)CCSc1nc2n(n1)C(c1cccc(O)c1)C(C(=O)Nc1cncc(C)c1)=C(C)N2 (stereo not shown) [3a, Methyl 3-((7-(3-Hydroxyphenyl)-5-Methyl-6-((5-Methylpyridin-3-yl) Carbamoyl)-4,7-Dihydro-[1,2,4] Triazolo[1,5-a]Pyrimidin-2-yl)Thio)Propanoate] |
| 529 | 0.8 | 433 | – | – | COC(=O)CCSc1nc2n(n1)C(c1cc(C)cc(C)c1)C(C(=O)Nc1cncc(C)c1)=C(C)N2 (stereo not shown) [3f, Methyl 3-((7-(3,5-Dimethylphenyl)-5-Methyl-6-((5-Methylpyridin-3-yl) Carbamoyl)-4,7-Dihydro-[1,2,4]Triazolo[1,5-a]Pyrimidin-2-yl)Thio)Propanoate] |
| 932 | 8 | 7360 | low inhibitory activity against mTOR | – | COC(=O)CCSc1nc2n(n1)C(c1ccc(C)cc1)C(C(=O)Nc1cncc(C)c1)=C(C)N2 (stereo not shown) [3d, Methyl 3-((5-Methyl-6-((5-Methylpyridin-3-yl)Carbamoyl)-7-(p-Tolyl)-4,7 -Dihydro-[1,2,4]Triazolo[1,5-a]Pyrimidin-2-yl)Thio)Propanoate] |
| 479 | 6 | 2770 | – | – | COC(=O)CCSc1nc2n(n1)C(c1ccccc1C)C(C(=O)Nc1cncc(C)c1)=C(C)N2 (stereo not shown) [3e, Methyl 3-((5-Methyl-6-((5-Methylpyridin-3-yl)Carbamoyl)-7-(o-Tolyl)-4,7-Dihydro-[1,2,4]Triazolo[1,5-a]pyrimidin-2-yl)Thio)Propanoate] |
